Reference: article PMC10764114 (ACS Omega, 2023)
Like-named read-outs stand apart in the source and are kept apart here.

Tests used:
[1] = system: U87-malignant glioma (ATCC-HTB-14); experiment: MTT assay, cytotoxicity against U87-malignant glioma cells; assay type: cell-based, human; conditions: for viability at 10 µM / viability at 40 µM / viability at 80 µM / viability at 100 µM / viability at 150 µM: read-out: % cell viability U87; for IC50: read-out: IC50 (μM ± SEM U87)
Procedure, shortened: (§1)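 Cells grown in DMEM (4.5 g/L glucose, 10% FBS, 1% penicillin/streptomycin) at 37 °C, 5% CO₂. Seeded at 1 × 10³ cells/well and left 24 h to adhere. Test compound added at 10, 40, 80, 100 or 150 μM for 48 h (text also states MTT added 24 h post-dosing). MTT in PBS added for 3 h, formazan dissolved in DMSO for 30 min, OD read at 550 nm, % viability calculated from absorbance.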

[2] = MTT assay, cytotoxicity against normal HEK293 cells; assay type: cell-based, human; conditions: human, HEK293 cells
Procedure, shortened: as §1

[3] = system: human embryonic kidney HEK293 cell line; experiment: as above; assay type: cell-based
Procedure, shortened: as §1

[4] = MTT assay, U87 malignant glioma cells, ± SEM

Compound | viability at 10 µM ([1]; Homo sapiens, Glioma cell) | viability at 40 µM ([1]; Homo sapiens, Glioma cell) | viability at 80 µM ([1]; Homo sapiens, Glioma cell) | viability at 100 µM ([1]; Homo sapiens, Glioma cell) | viability at 150 µM ([1]; Homo sapiens, Glioma cell) | IC50 ([1]; Homo sapiens, Glioma cell) | viability at 48 h, 10 μM [2] | viability at 48 h, 40 μM [2] | viability at 48 h, 80 μM [2] | viability at 48 h, 100 μM [2] | viability at 48 h, 150 μM [2] | also measured
COc1ccc(C=NNC(=O)COc2ccc(C=NNC(=O)C(C)c3ccc(CC(C)C)cc3)cc2)c(OC)c1 (stereo not shown) [5f, N′-(4-(2-(2-(2,4-Dimethoxybenzylidene)hydrazinyl)-2-oxoethoxy)benzylidene)-2-(4-isobutylphenyl)propanehydrazide] | 54.1% | 44.2% | 38.7% | 29% | 21.6% | 24.2 ± 0.46 µM | 103% | 79.2% | 71.9% | 69.9% | 63.5% | cytotoxicity in noncancerous cells (HEK293) ([3]; compared with malignant glioma U87 cells, 10-150 μM): lower cytotoxicity
COc1cccc(C=NNC(=O)COc2ccc(C=NNC(=O)C(C)c3ccc(CC(C)C)cc3)cc2)c1 (stereo not shown) [5p, 2-(4-Isobutylphenyl)-N′-(4-(2-(2-(3-methoxybenzylidene)hydrazinyl)-2-oxoethoxy)benzylidene)propanehydrazide] | 151% | 122% | 93.7% | 93.7% | 93.5% | 90.68 ± 0.13 µM | 49.9% | 49.4% | 49.2% | 48.1% | 39.3% | 
CCN(CC)c1ccc(C=NNC(=O)COc2ccc(C=NNC(=O)C(C)c3ccc(CC(C)C)cc3)cc2)cc1 (stereo not shown) [5o, N′-(4-(2-(2-(4-(Diethylamino)benzylidene)hydrazinyl)-2-oxoethoxy)benzylidene)-2-(4-isobutylphenyl)propanehydrazide] | 146% | 122% | 121% | 119% | 107% | 119.7 ± 0.25 µM | 49% | 42.9% | 37.7% | 35.8% | 35.2% | 
COc1ccc(C=NNC(=O)COc2ccc(C=NNC(=O)C(C)c3ccc(CC(C)C)cc3)cc2)cc1O (stereo not shown) [5n, N′-(4-(2-(2-(3-Hydroxy-4-methoxybenzylidene)hydrazinyl)-2-oxoethoxy)benzylidene)-2-(4-isobutylphenyl)propanehydrazide] | 165% | 85.3% | 61.1% | 42.7% | 33.2% | 40.18 ± 0.07 µM | 38.1% | 28% | 24.8% | 16.9% | 12.6% | 
2-(4-Isobutyl phenyl)-N′-(4-(2-oxo-2-(2-(−3,4,5-trimethoxybenzylidene)hydrazinyl)ethoxy)benzylidene)propanehydrazide [5g] |  |  |  |  |  |  |  |  |  |  |  | % cell viability U87 ([1]; concentration 10 (μM)): 56.40%; % cell viability U87 ([1]; concentration 40 (μM)): 47.40%; % cell viability U87 ([1]; concentration 80 (μM)): 39.45%; % cell viability U87 ([1]; concentration 100 (μM)): 33.32%; % cell viability U87 ([1]; concentration 150 (μM)): 30.90%; IC50 [1, 4]: 39.94 ± 0.16 µM; % cell viability HEK293 ([3]; concentration 10 (μM)): 86.66%; % cell viability HEK293 ([3]; concentration 40 (μM)): 75.46%; % cell viability HEK293 ([3]; concentration 80 (μM)): 62.21%; % cell viability HEK293 ([3]; concentration 100 (μM)): 62.12%; % cell viability HEK293 ([3]; concentration 150 (μM)): 56.11%
CC(C)Cc1ccc(C(C)C(=O)NN=Cc2ccc(OCC(=O)NN=Cc3cc(Br)c(O)c(Br)c3)cc2)cc1 (stereo not shown) [5i, N′-(4-(2-(2-(3,5-Dibromo-4-hydroxybenzylidene)hydrazinyl)-2-oxoethoxy)benzylidene)-2-(4-isobutylphenyl)propanehydrazide] | 40.3% | 36.9% | 31.4% | 29.9% | 24.4% | 38.32 ± 0.1 µM | 67.6% | 57.4% | 55.7% | 49.9% | 43.8% | 
CC(C)Cc1ccc(C(C)C(=O)NN=Cc2ccc(OCC(=O)NN=Cc3cccc4ccccc34)cc2)cc1 (stereo not shown) [5t, 2-(4-Isobutylphenyl)-N′-(4-(2-(2-(naphthalen-1-ylmethylene)hydrazinyl)-2-oxoethoxy)benzylidene)propanehydrazide] | 179% | 169% | 155% | 146% | 140% | 86.74 ± 0.26 µM | 68.7% | 58.9% | 51% | 47.3% | 43% | 
CC(C)Cc1ccc(C(C)C(=O)NN=Cc2ccc(OCC(=O)NN=Cc3ccc(Br)cc3F)cc2)cc1 (stereo not shown) [5j, N′-(4-(2-(2-(4-Bromo-2-fluorobenzylidene)hydrazinyl)-2-oxoethoxy)benzylidene)-2-(4-isobutylphenyl)propanehydrazide] | 187% | 128% | 94.2% | 93.1% | 78.6% | 43.71 ± 0.07 µM | 44.5% | 40.1% | 38.4% | 36.8% | 26.3% | 
CC(C)Cc1ccc(C(C)C(=O)NN=Cc2ccc(OCC(=O)NN=Cc3ccccc3O)cc2)cc1 (stereo not shown) [5r, N′-(4-(2-(2-(2-Hydroxybenzylidene)hydrazinyl)-2-oxoethoxy)benzylidene)-2-(4-isobutylphenyl)propanehydrazide] | 109% | 81.4% | 72.8% | 45.5% | 40.6% | 43.66 ± 0.04 µM | 39% | 33.6% | 32% | 26.1% | 25.1% | 
CC(C)Cc1ccc(C(C)C(=O)NN=Cc2ccc(OCC(=O)NN=Cc3ccc(F)cc3)cc2)cc1 (stereo not shown) [5q, N′-(4-(2-(2-(4-Fluorobenzylidene)hydrazinyl)-2-oxoethoxy)benzylidene)-2-(4-isobutylphenyl)propanehydrazide] | 183% | 84% | 81.7% | 48.5% | 40.5% | 46 ± 0.08 µM | 27.5% | 25.4% | 19.9% | 19.7% | 17.8% | 
CC(C)Cc1ccc(C(C)C(=O)NN=Cc2ccc(OCC(=O)NN)cc2)cc1 (stereo not shown) [compound 4, N′-(4-(2-Hydrazinyl-2-oxoethoxy)benzylidene)-2-(4-isobutylphenyl)propanehydrazide] | 72.5% | 47.9% | 41.6% | 41.3% | 33.7% | 59.9 ± 0.08 µM | 29.1% | 28.6% | 28.2% | 26.3% | 9.96% | 
COc1ccc(C=NNC(=O)COc2ccc(C=NNC(=O)C(C)c3ccc(CC(C)C)cc3)cc2)c(O)c1 (stereo not shown) [5m, N′-(4-(2-(2-(2-Hydroxy-4-methoxybenzylidene)hydrazinyl)-2-oxoethoxy)benzylidene)-2-(4-isobutylphenyl)propanehydrazide] | 142% | 138% | 34.5% | 134% | 128% | 150.5 ± 0.2 µM | 26.2% | 26.1% | 24.2% | 21.9% | 18.6% | 
CC(C)Cc1ccc(C(C)C(=O)NN=Cc2ccc(OCC(=O)NN=Cc3ccc(Cl)cc3Cl)cc2)cc1 (stereo not shown) [5h, N′-(4-(2-(2-(2,4-Dichlorobenzylidene)hydrazinyl)-2-oxoethoxy)benzylidene)-2-(4-isobutylphenyl)propanehydrazide] | 50.2% | 50.1% | 48.8% | 46% | 43.6% | 120.1 ± 0.13 µM | 84.1% | 79.5% | 69.1% | 68.3% | 67.1% | 
COc1ccc(C=NNC(=O)COc2ccc(C=NNC(=O)C(C)c3ccc(CC(C)C)cc3)cc2)cc1OC (stereo not shown) [5l, N′-(4-(2-(2-(3,4-Dimethoxybenzylidene)hydrazinyl)-2-oxoethoxy)benzylidene)-2-(4-isobutylphenyl)propanehydrazide] | 97% | 88.4% | 84.9% | 84.2% | 79.7% | 72.83 ± 0.06 µM | 30.5% | 28.1% | 25.9% | 24.9% | 24.2% | 
2-(4-Isobutyl phenyl)-N′-(4-(2-(2-(4-isopropylbenzylidene)hydrazinyl)-2-oxoethoxy)benzylidene)propanehydrazide [5s] |  |  |  |  |  |  |  |  |  |  |  | % cell viability U87 ([1]; concentration 10 (μM)): 145.03%; % cell viability U87 ([1]; concentration 40 (μM)): 93.13%; % cell viability U87 ([1]; concentration 80 (μM)): 92.16%; % cell viability U87 ([1]; concentration 100 (μM)): 78.36%; % cell viability U87 ([1]; concentration 150 (μM)): 69.18%; IC50 [1, 4]: 43.73 ± 0.11 µM; % cell viability HEK293 ([3]; concentration 10 (μM)): 58.72%; % cell viability HEK293 ([3]; concentration 40 (μM)): 58.38%; % cell viability HEK293 ([3]; concentration 80 (μM)): 51.45%; % cell viability HEK293 ([3]; concentration 100 (μM)): 49.00%; % cell viability HEK293 ([3]; concentration 150 (μM)): 39.29%
